Experimental findings from ChEMBL document CHEMBL1212832, “Antiprotozoal steroidal saponins from the marine sponge Pandaros acanthifolium” (J Nat Prod, 2010) are described below.

Series [1] has as its target T1, 3-oxoacyl-acyl-carrier protein reductase (Plasmodium falciparum) (UniProt Q965D6).
T1 sequence (whole entry): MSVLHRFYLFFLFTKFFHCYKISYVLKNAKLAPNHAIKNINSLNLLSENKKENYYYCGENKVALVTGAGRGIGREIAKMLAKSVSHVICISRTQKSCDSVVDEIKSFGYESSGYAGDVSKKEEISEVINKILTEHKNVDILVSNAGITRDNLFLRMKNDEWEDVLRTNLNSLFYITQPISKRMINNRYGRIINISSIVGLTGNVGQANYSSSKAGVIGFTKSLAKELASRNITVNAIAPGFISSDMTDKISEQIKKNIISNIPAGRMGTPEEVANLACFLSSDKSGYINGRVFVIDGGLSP
Put plainly: Inhibition of Plasmodium falciparum recombinant FabG at 20 ug/mL by spectrophotometric analysis.

In series [2] the test system is Leishmania donovani. Kind of series: Ratio of miltefosine IC50 to compound IC50 for Leishmania donovani (MHOM/ET/67/L82) amastigotes.
The subject of series [3] is Trypanosoma brucei rhodesiense. Kind of series: Trypanocidal activity against Trypanosoma brucei rhodesiense STIB 900 after 72 hrs. The class given is functional, organism-based. The following applies: STIB 900, 72 h. In short, it runs like this: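 Bloodstream forms (10^4 per well) in MEM with 25 mM HEPES, extra glucose, non-essential amino acids, 2-mercaptoethanol, pyruvate and 15% heat-inactivated horse serum; seven 3-fold dilutions from 90 to 0.12 µg/mL, 72 h at 37 °C, 5% CO2. Resazurin added for 2–4 h, fluorescence at ex 536/em 588 nm; melarsoprol as standard.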

Another series relates to Plasmodium falciparum. Kind of series: Antimalarial activity against chloroquine and pyrimethamine-resistant Plasmodium falciparum K1 assessed as inhibition of [3H]hypoxanthine incorporation after 48 hrs by scintillation counting. The class given is functional, organism-based. The gist of the method: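 K1 strain (chloroquine- and pyrimethamine-resistant) cultured in RPMI 1640 with 5% Albumax II, 0.2% w/v glucose, 0.03% L-glutamine. Two-fold dilution series from DMSO stocks, final DMSO ≤0.25%. 48 h at 37 °C, then 0.1 µCi [3H]-hypoxanthine added and incubated 24 h more. Freeze-stopped at -80 °C, harvested onto glass fiber filters, scintillation counted. IC50 calculated. Chloroquine as standard.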

The subject of a further series is L6. Put plainly: Cytotoxicity against rat L6 cells after 72 hrs by Alamar blue assay. The following applies: l6, 72 h. The class given is cell-based. The gist of the method: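 4 × 10^4 L6 cells per well in RPMI 1640 with 10% FBS and L-glutamine, exposed 72 h to seven 3-fold dilutions (90–0.12 µg/mL). Resazurin (Alamar Blue) added for 2 h, fluorescence read at ex 536/em 588 nm.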

For series [4], the system named is Leishmania donovani. Kind of series: Antileishmanial activity against Leishmania donovani (MHOM/ET/67/L82) amastigotes after 72 hrs. Type of series: functional, organism-based. To be noted: MHOM/ET/67/L82, 72 h.
A short description of series [5]: Inhibition of Plasmodium falciparum recombinant FabI at 20 ug/mL by spectrophotometric analysis.
The subject of the next series is Trypanosoma cruzi. Put plainly: Trypanocidal activity against trypomastigote form of Trypanosoma cruzi Tulahuen infected in rat L6 cells after 96 hrs. The following applies: L6, 96 h. Type of series: functional, organism-based. In short, it runs like this: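 L6 cells seeded at 2000 per well in RPMI 1640 with 10% FBS, 2 mM L-glutamine; after 24 h, 5000 trypomastigotes of the LacZ-expressing C2C4 line added. After 48 h, medium replaced with seven 3-fold dilutions (90–0.12 µg/mL) for 96 h.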

The target in series [6] is T2, Fatty acid synthase (Plasmodium falciparum) (UniProt Q965D7).
T2 sequence (whole entry): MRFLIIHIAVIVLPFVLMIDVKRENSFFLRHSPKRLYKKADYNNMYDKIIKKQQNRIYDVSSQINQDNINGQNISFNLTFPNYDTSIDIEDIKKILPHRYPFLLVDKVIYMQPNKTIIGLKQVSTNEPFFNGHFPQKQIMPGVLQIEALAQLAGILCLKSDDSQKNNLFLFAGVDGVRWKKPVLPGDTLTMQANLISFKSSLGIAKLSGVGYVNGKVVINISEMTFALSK
Kind of series: Inhibition of Plasmodium falciparum recombinant FabZ at 20 ug/mL by spectrophotometric analysis.

Structures are written as SMILES. Activity calls are given as the source filed them. No cut-off for these calls is given here. Some results are limits rather than exact numbers.

As for `CC[C@@H](C(=O)C[C@@H](C)C1=C(O)C(=O)[C@@H]2C3=CC[C@H]4C[C@@H](O[C@@H]5O[C@H](C(=O)OC)[C@@H](O)[C@H](O[C@@H]6OC[C@@H](O)[C@H](O)[C@H]6O)[C@H]5O)CC[C@]4(C)[C@H]3CC[C@]12C)C(C)C` [METHYL ESTER PANDAROSIDE G], the outcome in series [1], in series [5] and in [6] was inactive. Further, the “Ratio IC50” value in the series on Leishmania donovani [2] was found to be 10. In addition, the IC50 in series [3] was determined as 0.038 µM; in the series with Plasmodium falciparum, 0.39 µM; with Leishmania donovani [4] it was 0.051 µM; with Trypanosoma cruzi, 0.77 µM. Besides, the Activity in the series with L6 turned out to be 0.22 µM.
Regarding `C=C(C(=O)C[C@@H](C)C1=C(O)C(=O)[C@@H]2C3=C(CC[C@]12C)[C@@]1(C)CC[C@H](O[C@@H]2O[C@H](C(=O)O)[C@@H](O)[C@H](O[C@@H]4OC[C@@H](O)[C@H](O)[C@H]4O)[C@H]2O)C[C@@H]1CC3)C(C)C` [PANDAROSIDE E], the result in series [1], in [5] and in series [6] was inactive. In addition, the half-maximal inhibitory concentration (IC50) was 9.4 µM in series [3], 13.8 µM in the series with Plasmodium falciparum, 15.9 µM in the series with Leishmania donovani [4] and 71.6 µM in the series on Trypanosoma cruzi. In the series on L6, this compound yielded an Activity of 40.9 µM.
As for `CC(C)[C@@H](C)C(=O)C[C@@H](C)C1=C(O)C(=O)[C@@H]2C3=C(CC[C@]12C)[C@@]1(C)CC[C@H](O[C@@H]2O[C@H](C(=O)O)[C@@H](O)[C@H](O[C@@H]4OC[C@@H](O)[C@H](O)[C@H]4O)[C@H]2O)C[C@@H]1CC3` [PANDAROSIDE F], the outcome in series [1], in series [5] and in [6] was inactive. Moreover, the half-maximal inhibitory concentration (IC50) in series [3] amounted to 2.4 µM; with Plasmodium falciparum, 5.7 µM; in the series with Leishmania donovani [4], 4.3 µM; with Trypanosoma cruzi it was 20.3 µM. The compound also had an Activity with L6 of 10.8 µM.
For `CC[C@@H](C(=O)C[C@@H](C)C1=C(O)C(=O)[C@@H]2C3=CC[C@H]4C[C@@H](O[C@@H]5O[C@H](C(=O)O)[C@@H](O)[C@H](O[C@@H]6OC[C@@H](O)[C@H](O)[C@H]6O)[C@H]5O)CC[C@]4(C)[C@H]3CC[C@]12C)C(C)C` [PANDAROSIDE G], the result in series [1], in series [5] and in series [6] was inactive. In addition, the half-maximal inhibitory concentration (IC50) in series [3] was determined as 0.8 µM; in the series on Plasmodium falciparum, 2.5 µM; in the series on Leishmania donovani [4] it was 1.3 µM; in the series on Trypanosoma cruzi it was 9.7 µM. Further, the Activity in the series on L6 was 5.4 µM.
In the case of `CC[C@@H](C(=O)C[C@@H](C)C1=C(O)C(=O)[C@@H]2[C@@H]3CC[C@H]4C[C@@H](O[C@@H]5O[C@H](C(=O)O)[C@@H](O)[C@H](O[C@@H]6OC[C@@H](O)[C@H](O)[C@H]6O)[C@H]5O)CC[C@]4(C)[C@H]3CC[C@]12C)C(C)C` [PANDAROSIDE H], the result in series [1], in [5] and in series [6] was inactive. Moreover, the IC50 was 68.4 µM in series [3], 22.8 µM in the series with Plasmodium falciparum, 46.7 µM with Leishmania donovani [4] and greater than 120 µM with Trypanosoma cruzi. Also, the Activity with L6 is greater than 120 µM.
Turning to `CC[C@@H](C(=O)C[C@@H](C)C1=C(O)C(=O)[C@@H]2[C@@H]3CC[C@H]4C[C@@H](O[C@@H]5O[C@H](C(=O)O)[C@@H](O[C@H]6O[C@H](C)[C@@H](O)[C@H](O)[C@@H]6O)[C@H](O)[C@H]5O)CC[C@]4(C)[C@H]3CC[C@]12C)C(C)C` [PANDAROSIDE I], the result in [1], in series [5] and in series [6] was inactive. In addition, the IC50 is 19.2 µM in series [3], greater than 25 µM in the series on Plasmodium falciparum, 36 µM in the series on Leishmania donovani [4] and 70.8 µM in the series on Trypanosoma cruzi. The compound further gave an Activity in the series on L6 greater than 120 µM.
